Test results from PubChem BioAssay AID2363 (The Scripps Research Institute Molecular Screening Center, 2010).

Target: Protein phosphatase methylesterase 1 (Homo sapiens) (UniProt Q9Y570)
Test: cellular PME-1 inhibition of PP2A demethylation, late-stage follow-up, orthogonal assay for PME-1 inhibitor project, HeLa cells, demethylated PP2A western blot (AID 2363)
Conditions: demethylated PP2A western blot chemiluminescence, stronger effect = higher value
Method in brief: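 Test system: Cultured HeLa cells | Reagent: Cellular PP2A as the PME-1 demethylation substrate | Dosing: 5 and 20 µM compound | Schedule: Cell treatment at 37 °C | Measured by: SDS-PAGE immunoblot with HRP antibody against demethylated PP2A C-terminus, chemiluminescence | Measure: % inhibition of PP2A demethylation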

[1] = PP2A demethylation inhibition, at 20 µM

Chain of Protein phosphatase methylesterase 1 (Homo sapiens) (Q9Y570 whole entry, looked up): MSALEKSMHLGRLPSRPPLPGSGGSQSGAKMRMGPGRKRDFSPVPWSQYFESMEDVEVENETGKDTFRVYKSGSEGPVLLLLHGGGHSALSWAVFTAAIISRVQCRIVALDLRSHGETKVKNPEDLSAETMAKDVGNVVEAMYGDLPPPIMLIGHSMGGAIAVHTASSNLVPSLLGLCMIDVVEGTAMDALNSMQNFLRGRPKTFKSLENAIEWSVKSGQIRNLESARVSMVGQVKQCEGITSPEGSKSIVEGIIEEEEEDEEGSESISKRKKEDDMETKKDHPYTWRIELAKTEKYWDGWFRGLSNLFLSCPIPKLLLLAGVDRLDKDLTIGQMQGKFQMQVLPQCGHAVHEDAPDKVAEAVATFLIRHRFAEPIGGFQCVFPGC

Row | inhibition [1] [%] | inhibition (at 5 µM) [%] | SMILES
1 | 98 | 65 | N#C/C(=C\c1cccn1S(=O)(=O)c1cccc([N+](=O)[O-])c1)S(=O)(=O)c1ccc(F)cc1
2 | 95 | 60 | N#C/C(=C\c1cccn1S(=O)(=O)c1cccc(C#N)c1)S(=O)(=O)c1ccc(F)cc1
